For data set [1], the system named is NFS-60. The data set can be described thus: Cytotoxicity against mouse NFS60 cells assessed as cell growth inhibition incubated for 72 hrs by MTT assay. It counts as functional, cell-based. To be noted: NFS-60, 72 h. An outline of the steps: (§1)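 Cells grown in RPMI-1640 with 10% FBS and seeded at 5×10^3 per well. After 24 h, serial concentrations given for 72 h at 37°C, 5% CO2. Then 5 mg/mL MTT stock added for 3 h, formazan dissolved in DMSO, A570 read. IC50 calculated from the curves.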
Background: Formazan colour is commonly taken as a measure of viable cells.

For data set [2], the system named is HepG2. Put plainly: Cytotoxicity against human HepG2 cells assessed as cell growth inhibition incubated for 72 hrs by MTT assay. As to conditions: HepG2, 72 h. The data set is classed as functional, cell-based. An outline of the steps: as §1
Data set [3] is described as follows: Selectivity index, ratio of IC50 for human WI38 cells to IC50 for human MCF7 cells. As to conditions: WI38 cells versus MCF7 cells, read-out: Ratio IC50. The data set is classed as toxicity. In a few lines: (§2)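 SI calculated as IC50 on normal Wi-38 fibroblasts divided by IC50 on the cancer cell line. Both came from 72 h MTT assays.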
The test system of data set [4] is Enterococcus faecalis. Put plainly: Antimicrobial activity against Enterococcus faecalis ATCC 29212 incubated for 24 hrs by agar well diffusion assay. The data set is classed as functional. An outline of the steps: (§3)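 Nutrient agar spread with 100 µL inoculum: bacteria at 1×10^8 CFU/mL, fungi at 1×10^6 CFU/mL. 10 mm wells loaded with 100 µL of compound in DMSO (final 1 mg/mL). Bacteria incubated 24 h at 37 °C, fungi 48 h at 28 °C. Inhibition zones measured in mm. Ciprofloxacin and fluconazole standards at 1 mg/mL, DMSO negative control.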
(In general: Agar diffusion results depend on both activity and mobility in agar.)

A short description of data set [5]: Selectivity index, ratio of IC50 for human WI38 cells to IC50 for human HepG2 cells. The data set is classed as toxicity. To be noted: WI38 cells versus HepG2 cells, read-out: Ratio IC50. An outline of the steps:
as §2

Data set [6] relates to MCF7. Put plainly: Cytotoxicity against human MCF7 cells assessed as cell growth inhibition incubated for 72 hrs by MTT assay. The data set is classed as functional, cell-based. To be noted: MCF7, 72 h. In a few lines: as §1
Data set [7] has as its system Escherichia coli. Put plainly: Antimicrobial activity against Escherichia coli ATCC 25922 incubated for 24 hrs by agar well diffusion assay. It counts as functional. An outline of the steps:
as §3

Data set [8] concerns WI-38. Put plainly: Cytotoxicity against human WI38 cells assessed as cell growth inhibition incubated for 72 hrs by MTT assay. It counts as cell-based. To be noted: for IC50: Homo sapiens, WI-38, 72 h; for EC100: human, wi-38, 72 h. An outline of the steps: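 Wi-38 fibroblasts grown in DMEM with 10% FBS and seeded at 5×10^3 per well. Attachment 24 h, then serial concentrations for 72 h at 37°C, 5% CO2. MTT stock (5 mg/mL) added for 3 h at 37°C, DMSO solubilization, absorbance at 570 nm. IC50 estimated.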

Data set [9] deals with Staphylococcus aureus. Put plainly: Antimicrobial activity against Staphylococcus aureus ATCC 25923 incubated for 24 hrs by agar well diffusion assay. The data set is classed as functional. An outline of the steps: as §3
In data set [10] the test system is Candida albicans. Put plainly: Antimicrobial activity against Candida albicans ATCC 90028 incubated for 48 hrs by agar well diffusion assay. It counts as functional. In a few lines:
as §3

Data set [11] is described as follows: Selectivity index, ratio of IC50 for human WI38 cells to IC50 for mouse NFS60 cells. In a few lines: as §2
Data set [12] has as its system Pseudomonas aeruginosa. Put plainly: Antimicrobial activity against Pseudomonas aeruginosa ATCC 27853 incubated for 24 hrs by agar well diffusion assay. The data set is classed as functional. In a few lines: as §3
The test system of data set [13] is MCF7. The data set can be described thus: Potency index, ratio of doxorubicin IC50 to test compound IC50 against human MCF7 cells. It counts as functional.
Data set [14] deals with Escherichia coli. Put plainly: Antimicrobial activity against Escherichia coli ATCC 25922 incubated for 24 hrs by microdilution assay. The data set is classed as functional. In a few lines:
(§4)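 Two-fold serial dilutions of test solutions made in Mueller Hinton broth and inoculated. Incubated at 37°C for 24 h. MIC taken as the lowest concentration with no growth. Ciprofloxacin is the antibacterial reference, fluconazole the antifungal one, and DMSO the blank.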
Background: Broth dilution looks for growth in wells or tubes with falling amounts of substance.

Data set [15] concerns Staphylococcus aureus. The data set can be described thus: Antimicrobial activity against Staphylococcus aureus ATCC 25923 incubated for 24 hrs by microdilution assay. It counts as functional. An outline of the steps:
as §4

The subject of data set [16] is Candida albicans. Put plainly: Antimicrobial activity against Candida albicans ATCC 90028 incubated for 24 hrs by microdilution assay. The data set is classed as functional. An outline of the steps: as §4

SMILES strings stand for the structures. Converted amounts (≈) assume the structure as drawn. The source made the active and inactive calls.

As to `Cc1ccc(C(=O)OC2(C(=O)Nc3ccc([N+](=O)[O-])cc3)CCCCC2)cc1`, the IC50 (in general, the midpoint of a concentration-inhibition curve) in [1] is 45.4 nM; in data set [2] it was 61.2 nM; in data set [6], 9.8 nM; in data set [8], 32 nM. In addition, the values for the selectivity ratio in [3] and in [5] were 3.27 and 0.522, respectively. In addition, the “diameter of the inhibition zone (DIZ)” value in [4], in data set [7], in [9], in data set [10] and in [12] was “inactive” in each case. For the same compound, the EC100 in data set [8] stood at 0.0064 µM. In addition, the figures for the “Ratio IC50” value in data set [11] and in [13] were 0.704 and 2 - 4, respectively.
On to `COc1ccc(C(=O)OC2(C(=O)Nc3ccc([N+](=O)[O-])cc3)CCCCC2)cc1`, for which the IC50 stood at 38.8 nM in data set [1], 57.1 nM in [2], 41.2 nM in data set [6] and 40 nM in data set [8]. The MIC – broadly, the smallest concentration in the dilution series that meets the test's criterion for growth inhibition – in [14] (ATCC 25922, 24 h) is 2570 µM (≈ 1020 µg/mL). For the same compound, the figures for the selectivity ratio in data set [3] and in data set [5] were 0.97 and 0.7, respectively. The “diameter of the inhibition zone (DIZ)” value in [4], in data set [9] and in data set [10] was “inactive” each time. Moreover, the “diameter of the inhibition zone (DIZ)” value in data set [7] and in data set [12] was 12 mm throughout. Besides, the MIC entry in data set [15] and in data set [16] was “inactive” throughout. Further, the EC100 in data set [8] was determined as 0.0178 µM. Further, the “Ratio IC50” value in data set [11] came out at 1.031.
With `COC1(Nc2ccc([N+](=O)[O-])cc2)C(=O)c2ccccc2C1=O`, the IC50 was determined as 32.8 nM in [1], 36 nM in data set [2], 25.4 nM in data set [6] and 53.7 nM in [8]. Also, in data set [14] (ATCC 25922, 24 h), inhibition of growth (MIC) required 3280 µM (≈ 1020 µg/mL). Moreover, the values for the selectivity ratio in [3] and in [5] were 2.11 and 1.49, respectively. Moreover, the “diameter of the inhibition zone (DIZ)” value in [4], in data set [9] and in data set [10] was “inactive” throughout. Further, the “diameter of the inhibition zone (DIZ)” value in [7] and in data set [12] was 14 mm each time. Moreover, the MIC entry in data set [15] and in data set [16] was “inactive” in each case. Besides, in data set [8], the EC100 came out at 0.043 µM. Moreover, the “Ratio IC50” value in [11] came out at 1.637.
Take `O=C1OC2(CCCCC2)C(=O)N1c1ccc([N+](=O)[O-])cc1`: the concentration for half-maximal inhibition (IC50) in data set [1] stood at 8.98 nM; in data set [2], 9.4 nM; in [6], 6.5 nM; in data set [8] it was 35 nM. In data set [14] (ATCC 25922, 24 h), this compound registered a minimal inhibitory concentration (MIC) of 3530 µM (≈ 1020 µg/mL). The results for the selectivity ratio in [3] and in [5] were 5.38 and 3.72, respectively. Besides, the “diameter of the inhibition zone (DIZ)” value in [4], in data set [9] and in [10] was “inactive” throughout. In addition, the “diameter of the inhibition zone (DIZ)” value in [7] and in data set [12] was 15 mm in each case. In addition, the MIC entry in data set [15] and in [16] was “inactive” each time. In data set [8], the EC100 was determined as 0.006 µM. Also, the results for the “Ratio IC50” value in [11] and in [13] were 3.897 and 2 - 4, respectively.
With `O=C(OC1(C(=O)Nc2ccc([N+](=O)[O-])cc2)CCCCC1)c1ccc(Cl)cc1`, the half-maximal inhibitory concentration (IC50) in data set [1] is 10.3 nM; in data set [2] it was 21.8 nM; in data set [6] it was 15 nM; in data set [8], 355 nM. This compound also displayed an MIC in [14] (ATCC 25922, 24 h) of 1270 µM (≈ 512 µg/mL). The selectivity ratio came out at 23.7 in data set [3] and 16.3 in data set [5]. Moreover, the “diameter of the inhibition zone (DIZ)” value in data set [4] is reported as 13 mm; in [7], 14 mm; in data set [12] it was 16 mm. The MIC entry in [15] and in data set [16] was “inactive” in each case. For the same compound, in data set [8], the EC100 stood at 0.1128 µM. The “diameter of the inhibition zone (DIZ)” value in data set [9] and in data set [10] was “inactive” in each case. Also, the “Ratio IC50” value in data set [11] is reported as 34.466.
`O=C(OC1(C(=O)Nc2ccc([N+](=O)[O-])cc2)CCCCC1)c1ccccc1[N+](=O)[O-]`: the concentration for half-maximal inhibition (IC50) in [1] was 18.8 nM; in data set [2], 44 nM; in [6], 14.7 nM; in [8], 34.6 nM. The minimum inhibitory concentration (MIC) in data set [14] (ATCC 25922, 24 h) is 2480 µM (≈ 1020 µg/mL). Moreover, the selectivity ratio was found to be 2.35 in data set [3] and 0.786 in [5]. For the same compound, the “diameter of the inhibition zone (DIZ)” value in data set [4], in data set [9] and in data set [10] was “inactive” throughout. For the same compound, the figures for the “diameter of the inhibition zone (DIZ)” value in [7] and in [12] were 12 mm and 14 mm, respectively. Also, the MIC entry in data set [15] and in data set [16] was “inactive” throughout. For the same compound, the EC100 in [8] stood at 0.0067 µM. The “Ratio IC50” value in [11] is 1.84.
For `O=C(Nc1ccc([N+](=O)[O-])cc1)C1(O)CCCCC1`, the IC50 was determined as 716 nM in [1], 648 nM in data set [2], 664 nM in [6] and 1220 nM in [8]. Further, the MIC result in data set [14] and in data set [15] was “inactive” each time. The figures for the selectivity ratio in data set [3] and in [5] were 1.84 and 1.88, respectively. The “diameter of the inhibition zone (DIZ)” value in data set [4], in [9] and in data set [12] was “inactive” each time. In addition, the “diameter of the inhibition zone (DIZ)” value in data set [7] worked out at 12 mm; in data set [10] it was 15 mm. Also, the EC100 in data set [8] was found to be 0.53 µM. In data set [11], the “Ratio IC50” value came to 1.705. This compound also yielded an MIC in [16] (ATCC 90028, 24 h) of 1040 µM (≈ 275 µg/mL).
`O=COC1(C(=O)Nc2ccc([N+](=O)[O-])cc2)CCCCC1`: the half-maximal inhibitory concentration (IC50) worked out at 33.8 nM in [1], 34.1 nM in data set [2], 35.4 nM in data set [6] and 46.3 nM in data set [8]. In [14] (ATCC 25922, 24 h), this compound returned an MIC of 3500 µM (≈ 1020 µg/mL). Further, the selectivity ratio turned out to be 1.31 in [3] and 1.36 in data set [5]. In addition, the “diameter of the inhibition zone (DIZ)” value in data set [4] came to 12 mm; in [7], 15 mm; in data set [12] it was 18 mm. In addition, the MIC result in [15] and in [16] was “inactive” each time. Moreover, the EC100 in [8] stood at 0.0271 µM. Moreover, the “diameter of the inhibition zone (DIZ)” value in [9] and in data set [10] was “inactive” each time. The “Ratio IC50” value in [11] is listed as 1.369.

The values are drawn from ChEMBL document CHEMBL4390662, “Design, synthesis and biological evaluation of novel α-acyloxy carboxamides via Passerini reaction as caspase 3/7 activators” (Eur J Med Chem, 2019).
